Screening data as filed in PubChem BioAssay.
RGS4 inh = inhibitors of human RGS4; AID 463165; actives 0.45% (n = 310,000); HEK293 M3R/RGS4 inducible, Fluo-4 calcium flux; hits give high values; triggered by carbachol at its EC20; B-score at 10 µM; P49798;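 active = B-score, a plate-corrected calcium signal, over three deviations above library mean, with baseline fluorescence within five deviations of library mean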;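 note: RGS4 expression induced by doxycycline in cells with stable M3 receptor; B-score is computed from the integrated fluorescence ratio over baseline after carbachol; higher B-score means a larger calcium signal and so more RGS4 inhibition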
Target sequence (P49798 whole entry, looked up): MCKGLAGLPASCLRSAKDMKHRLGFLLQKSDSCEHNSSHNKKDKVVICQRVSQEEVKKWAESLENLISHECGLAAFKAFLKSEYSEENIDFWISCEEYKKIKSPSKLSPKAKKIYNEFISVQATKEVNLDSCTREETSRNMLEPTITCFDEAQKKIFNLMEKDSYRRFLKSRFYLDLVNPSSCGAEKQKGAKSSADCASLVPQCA
MrgX1 allo act = allosterically activates human MrgX1 receptor signaling; MrgX1-HEK293, Fluo-4 calcium flux, FDSS; hits give high values; B-score at 10 µM; Q96LB2; AID 588675; actives 0.63% (n = 310,000);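 active = plate-corrected calcium response at least 3 library SD above typical, normal starting fluorescence, not activating the receptor alone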;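 note: compound read alongside a low EC10 to EC30 dose of BAM8-22 agonist; peak minus trough fluorescence over baseline measured at the second addition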
Target sequence (Q96LB2 whole entry, looked up): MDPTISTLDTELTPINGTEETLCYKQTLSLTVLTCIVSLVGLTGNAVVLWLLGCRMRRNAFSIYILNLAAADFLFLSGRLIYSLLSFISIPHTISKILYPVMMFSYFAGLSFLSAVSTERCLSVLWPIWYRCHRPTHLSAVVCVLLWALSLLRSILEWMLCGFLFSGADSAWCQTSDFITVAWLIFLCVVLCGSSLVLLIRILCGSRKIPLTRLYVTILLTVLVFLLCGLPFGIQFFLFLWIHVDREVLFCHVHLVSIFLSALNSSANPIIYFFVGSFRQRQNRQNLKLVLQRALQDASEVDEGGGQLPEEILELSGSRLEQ
RGS4 act = RGS4 potentiation or activation; HEK293 M3R/inducible RGS4, carbachol calcium flux Fluo4; hits give low values; B-score at 10 µM; actives 0.92% (n = 310,000);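 active = B-score of the integrated calcium signal more than 4 SD below the library mean, with starting fluorescence not abnormally high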;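 note: negative B-score means reduced calcium response which marks RGS4 activation or potentiation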
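System: HEK293 FlpIn-TREx cells, stable M3R, doxycycline-inducible RGS4. Timing: overnight RGS4 induction, 30 min dye load 37 °C, 20 min compound RT. Also added: carbachol, ECmax concentration. Measured by: Fluo4 fluorescence kinetic imaging of calcium. Evaluation: integrated calcium ratio converted to B score.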
MrgX1 agonist = activates human MrgX1 receptor signaling; actives 0.44% (n = 310,000); AID 588627; Q96LB2; B-score at 10 µM; MrgX1-HEK293 cells, Fluo-4 calcium fluorescence, agonist mode; hits give high values;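 active = calcium response B-score plate-corrected fluorescence ratio at least 3 library SD, with starting fluorescence B-score inside 5 SD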
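Material: HEK293 cells stably expressing human MrgX1 receptor | Quantity: 15,000 cells per well | Times: Cells plated overnight, dye loaded 0.5 h 37 °C, 0.5 h room temperature | Measured by: Kinetic Fluo-4 NW fluorescence of intracellular calcium | Control set: Positive and negative controls per plate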
MrgX1 antag = antagonists of human MrgX1 receptor | Q96LB2 | MRGX1-HEK293 calcium flux, Fluo-4, BAM8-22 antagonism; hits give low values | B-score at 10 µM | actives 1.3% (n = 310,000);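 active = calcium-response B-score plate-corrected more than 3 library SD below zero, starting fluorescence within 5 deviations, no agonist response on first addition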;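 note: peak minus trough fluorescence over baseline after final BAM8-22 challenge near maximal dose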
RGS4 act valid = confirmation of RGS4 activators; AID 602282; HEK293 M3R/RGS4 inducible, carbachol calcium flux Fluo4; inhibition, % at 10 µM; actives 89% (n = 1,100); shares compounds with RGS4 act;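 active = inhibition above 3 SD of the buffer control wells, cut at about 41% in these data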;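 note: signal is the integrated peak-minus-minimum Fluo4 fluorescence over baseline ratio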
M3R Ca counter = counter-screen for RGS4 activators: effect in non-induced cells; shares compounds with RGS4 act; HEK293 M3R non-induced RGS4, Fluo4 calcium flux; after carbachol challenge at its EC90; inhibition, % at 10 µM; actives 82% (n = 1,100);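 active = inhibition exceeding 3 SD of buffer-only control wells, cut at about 26% in these data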;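 note: percent drop in integrated peak-minus-baseline over baseline Fluo4 ratio after carbachol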
Hits are given with their value; ! = not active in a repeat. This is a sample that favours compounds with a hit; in the whole collection about 3.5% have one here.

How did COc1ccc(-c2cc(C(=O)N3CCN(c4ccccc4O)CC3)c3ccccc3n2)cc1OC do in these assays?
RGS4 inh: inactive; MrgX1 allo act: inactive; RGS4 act: -7.7; MrgX1 agonist: inactive; MrgX1 antag: inactive; RGS4 act valid: 92; M3R Ca counter: 82

Results for CCOC(=O)c1ccc(NC(=S)N2CCCC(C)C2)cc1 (configuration not stated) ?
RGS4 inh: inactive; MrgX1 allo act: inactive; RGS4 act: -8.9; MrgX1 agonist: inactive; MrgX1 antag: inactive; RGS4 act valid: 79; M3R Ca counter: 26

How did O=C(c1ccncc1)N1N=C(c2ccc(Br)cc2)CC1c1ccccc1O (configuration not stated) do in these assays?
RGS4 inh: inactive; MrgX1 allo act: inactive; RGS4 act: inactive; MrgX1 agonist: inactive; MrgX1 antag: inactive

What do the screens show for `COCCN(C(=O)CSc1nnc(-c2cccs2)n1N)c1c(N)n(Cc2ccccc2)c(=O)[nH]c1=O`?
RGS4 inh: inactive; MrgX1 allo act: inactive; RGS4 act: inactive; MrgX1 agonist: inactive; MrgX1 antag: inactive

Results for CCNC(=S)NNC(=O)C(c1ccccc1)c1ccccc1 ?
RGS4 inh: inactive; MrgX1 allo act: inactive; RGS4 act: inactive; MrgX1 agonist: inactive; MrgX1 antag: inactive

What do the screens show for `N#CCC(=O)N/N=C/c1c(-c2ccccc2)n(-c2ccccc2)c2ccccc12`?
RGS4 inh: inactive; MrgX1 allo act: inactive; RGS4 act: -11.7; MrgX1 agonist: inactive; MrgX1 antag: inactive; RGS4 act valid: 85.5; M3R Ca counter: 50.3

How did O=C1NC2CCc3nc4ccccc4c(=O)n3C2=Nc2ccccc21 (configuration not stated) do in these assays?
RGS4 inh: inactive; MrgX1 allo act: inactive; RGS4 act: -9.8; MrgX1 agonist: inactive; MrgX1 antag: inactive; RGS4 act valid: inactive; M3R Ca counter: inactive

Results for CC(=O)c1cccc(NC(=O)C(C)OC(=O)CCCN=C2NS(=O)(=O)c3ccccc32)c1 (configuration not stated) ?
RGS4 inh: inactive; MrgX1 allo act: inactive; RGS4 act: inactive; MrgX1 agonist: inactive; MrgX1 antag: inactive

How did N#CCC(=O)N/N=C/c1cn(Cc2ccccc2C#N)c2ccccc12 do in these assays?
RGS4 inh: inactive; MrgX1 allo act: inactive; RGS4 act: inactive; MrgX1 agonist: inactive; MrgX1 antag: inactive

How did COC(=O)c1ccc(N(CC(=O)NC2CCCC2)C(=O)c2ccc(C)s2)cc1 do in these assays?
RGS4 inh: inactive; MrgX1 allo act: inactive; RGS4 act: -8.9; MrgX1 agonist: inactive; MrgX1 antag: inactive; RGS4 act valid: inactive; M3R Ca counter: inactive

How did CCNc1nc(NC(C)(C)C)nc(N2CCCC2)n1 do in these assays?
RGS4 inh: inactive; MrgX1 allo act: inactive; RGS4 act: -9; MrgX1 agonist: inactive; MrgX1 antag: inactive; RGS4 act valid: 82; M3R Ca counter: 47

What do the screens show for `O=C(Nc1ncc2c(n1)-c1ccccc1OC2)c1ccc(F)cc1`?
RGS4 inh: inactive; MrgX1 allo act: inactive; RGS4 act: inactive; MrgX1 agonist: inactive; MrgX1 antag: inactive

Results for CC(=O)/C(C(=N)N1CCN(C(c2ccccc2)c2ccccc2)CC1)=C(\C)O ?
RGS4 inh: inactive; MrgX1 allo act: inactive; RGS4 act: -9.24; MrgX1 agonist: inactive; MrgX1 antag: inactive; RGS4 act valid: 81.0; M3R Ca counter: 83.8

Results for CSc1ccccc1OCc1cc(C(=O)NCCn2ccnc2C)no1 ?
RGS4 inh: inactive; MrgX1 allo act: inactive; RGS4 act: inactive; MrgX1 agonist: inactive; MrgX1 antag: inactive

How did CCOc1ccc(NC(=S)NN(C)C(=S)Nc2ccc(OCC)cc2)cc1 do in these assays?
RGS4 inh: inactive; MrgX1 allo act: inactive; RGS4 act: inactive; MrgX1 agonist: inactive; MrgX1 antag: inactive

How did CN1CCN(C(=O)c2ccc(COc3ccc(C(C)(C)C)cc3)o2)CC1 do in these assays?
RGS4 inh: inactive; MrgX1 allo act: inactive; RGS4 act: -7.7; MrgX1 agonist: inactive; MrgX1 antag: inactive; RGS4 act valid: 90; M3R Ca counter: 41

How did O=C(CN1CCCCCC1)N1c2ccccc2Sc2ccccc21 do in these assays?
RGS4 inh: inactive; MrgX1 allo act: inactive; RGS4 act: -11; MrgX1 agonist: inactive; MrgX1 antag: inactive; RGS4 act valid: 92; M3R Ca counter: 92

Results for CCOC(=O)c1cc2sccc2n1CCCN1C(=O)c2ccccc2C1=O ?
RGS4 inh: inactive; MrgX1 allo act: inactive; RGS4 act: -7.9; MrgX1 agonist: inactive; MrgX1 antag: inactive; RGS4 act valid: 73; M3R Ca counter: 84

Results for O=C(Cc1ccccc1)NCc1ccc(-n2cccc2)cc1 ?
RGS4 inh: inactive; MrgX1 allo act: inactive; RGS4 act: inactive; MrgX1 agonist: inactive; MrgX1 antag: inactive

How did COc1ccc(CNC(=O)CN(c2ccc(C)cc2)S(=O)(=O)c2c(C)nn(C)c2C)cc1 do in these assays?
RGS4 inh: inactive; MrgX1 allo act: inactive; RGS4 act: inactive; MrgX1 agonist: inactive; MrgX1 antag: inactive

What do the screens show for `CCOc1cc(/C=N/N=C(N)N)ccc1OCc1ccc(Cl)cc1`?
RGS4 inh: inactive; MrgX1 allo act: inactive; RGS4 act: inactive; MrgX1 agonist: inactive; MrgX1 antag: inactive

Results for CCCCn1c(-c2csc(C(C)C)c2)n[nH]c1=S ?
RGS4 inh: inactive; MrgX1 allo act: inactive; RGS4 act: -9.7; MrgX1 agonist: inactive; MrgX1 antag: inactive; RGS4 act valid: 92; M3R Ca counter: 60

What do the screens show for `COC(=O)C1=C(C)N(c2ccc(OC)cc2)C(C)=C(C(=O)OC)C1c1ccc(OC)cc1`?
RGS4 inh: inactive; MrgX1 allo act: inactive; RGS4 act: -9; MrgX1 agonist: inactive; MrgX1 antag: inactive; RGS4 act valid: inactive; M3R Ca counter: inactive

Results for OCC1CCCN(c2nc(CN3CCCCC3)nc3scc(-c4ccccc4)c23)C1 (configuration not stated) ?
RGS4 inh: inactive; MrgX1 allo act: inactive; RGS4 act: inactive; MrgX1 agonist: inactive; MrgX1 antag: inactive

Results for CCCC(=O)NC(=S)Nc1cccc(Cl)c1N1CCCCC1 ?
RGS4 inh: inactive; MrgX1 allo act: inactive; RGS4 act: -8.9; MrgX1 agonist: inactive; MrgX1 antag: inactive; RGS4 act valid: 94; M3R Ca counter: 64

What do the screens show for `Cc1nn(Cc2ccc(C(=O)Nc3ccc(C(=O)OC(C)C)cc3)o2)c(C)c1Cl`?
RGS4 inh: inactive; MrgX1 allo act: inactive; RGS4 act: -9.61; MrgX1 agonist: inactive; MrgX1 antag: inactive; RGS4 act valid: 91.5; M3R Ca counter: 79.3
